According to ChEMBL document CHEMBL2062460, “Disubstituted thiourea derivatives and their activity on CNS: synthesis and biological evaluation” (Eur J Med Chem, 2012):
pEC50: −log10 of the molar value. Values after ≈ are worked out from the molar mass of the structure shown. Active and inactive are the calls of the source. No cut-off for these calls is given here.

test system: Enterococcus hirae; assay: Antibacterial activity against Enterococcus hirae ATCC 10541 after 18 hrs by twofold serial agar dilution technique; assay type: functional; conditions: ATCC 10541, 18 h

Row | Compound | MIC [µg/mL]
1 | Fc1cccc(NC(=S)Nc2nc[nH]n2)c1 | 400 (≈ 1690 µM)
2 | S=C(Nc1nc[nH]n1)Nc1ccccc1Br | 400 (≈ 1340 µM)

test system: Staphylococcus aureus; assay: Antibacterial activity against methicillin-susceptible Staphylococcus aureus clinical isolate 372/09 after 18 hrs by twofold serial agar dilution technique; assay type: functional; conditions: clinical isolate 372/09, 18 h
Procedure, shortened: (§1)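 Clinical isolates came from patients in Warsaw Medical University Hospitals and were classed as methicillin-susceptible or -resistant. MIC was determined by twofold serial agar dilution on Mueller–Hinton II agar (CLSI), 3.125–400 µg/mL in agar, with compounds in methanol or DMSO. Inoculum was 10^4 CFU/mL and plates were read after 18 h at 35 °C.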

Row | Compound | MIC [µg/mL]
3 | Fc1cccc(NC(=S)Nc2nc[nH]n2)c1 | 25 (≈ 105 µM)
4 | S=C(Nc1nc[nH]n1)Nc1ccccc1Br | 50 (≈ 168 µM)

test system: Staphylococcus aureus; assay: Antibacterial activity against methicillin-susceptible Staphylococcus aureus clinical isolate 267/08 after 18 hrs by twofold serial agar dilution technique; assay type: functional; conditions: clinical isolate 267/08, 18 h; procedure, shortened: as §1

Row | Compound | MIC [µg/mL]
5 | Fc1cccc(NC(=S)Nc2nc[nH]n2)c1 | 25 (≈ 105 µM)
6 | S=C(Nc1nc[nH]n1)Nc1ccccc1Br | 50 (≈ 168 µM)

test system: Staphylococcus epidermidis; assay: Antibacterial activity against Staphylococcus epidermidis ATCC 12228 after 18 hrs by twofold serial agar dilution technique; assay type: functional; conditions: ATCC 12228, 18 h
Procedure, shortened: (§2)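 Twofold serial agar dilution on Mueller–Hinton II agar, following CLSI guidelines. Compounds were dissolved in methanol or DMSO and tested at final agar concentrations of 3.125–400 µg/mL. Final inoculum was 10^4 CFU/mL.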

Row | Compound | MIC [µg/mL]
7 | Fc1cccc(NC(=S)Nc2nc[nH]n2)c1 | 50 (≈ 211 µM)
8 | S=C(Nc1nc[nH]n1)Nc1ccccc1Br | 25 (≈ 83.8 µM)

test system: Staphylococcus aureus; assay: Antibacterial activity against Staphylococcus aureus ATCC 29213 at 400 ug/disc after 18 hrs by disc diffusion method; assay type: functional; conditions: ATCC 29213, 18 h, read-out: DIZ
Procedure, shortened: (§3)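 Disc diffusion per CLSI on Mueller–Hinton II agar; 9 mm paper discs loaded from methanol or DMSO solutions to 400 µg per disc, dried; growth inhibition zone diameter read after 18 h at 35 °C.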

Row | Compound | zone of inhibition at 400 µg/disc [mm]
9 | Fc1cccc(NC(=S)Nc2nc[nH]n2)c1 | 18
10 | S=C(Nc1nc[nH]n1)Nc1ccccc1Br | 12

test system: Staphylococcus aureus; assay: Antibacterial activity against Staphylococcus aureus NCTC 4163 at 400 ug/disc after 18 hrs by disc diffusion method; assay type: functional; conditions: NCTC 4163, 18 h, read-out: DIZ; procedure, shortened: as §3

Row | Compound | zone of inhibition at 400 µg/disc [mm]
11 | Fc1cccc(NC(=S)Nc2nc[nH]n2)c1 | 16
12 | S=C(Nc1nc[nH]n1)Nc1ccccc1Br | 11

test system: Staphylococcus aureus; assay: Antibacterial activity against methicillin-resistant Staphylococcus aureus clinical isolate 329/08 after 18 hrs by twofold serial agar dilution technique; assay type: functional; conditions: clinical isolate 329/08, 18 h; procedure, shortened: as §1

Row | Compound | MIC [µg/mL]
13 | Fc1cccc(NC(=S)Nc2nc[nH]n2)c1 | 12.5 (≈ 52.7 µM)
14 | S=C(Nc1nc[nH]n1)Nc1ccccc1Br | 50 (≈ 168 µM)

test system: Human immunodeficiency virus 1; assay: Antiviral activity against HIV1 infected in human MT4 cells assessed as virus-induced cytopathogenicity after 4 days by MTT assay; assay type: functional, organism-based; conditions: Human immunodeficiency virus 1, MT4, 96 h

Row | Compound | pEC50
15 | S=C(Nc1nc[nH]n1)Nc1ccccc1Br | < 4.00

test system: Staphylococcus aureus; assay: Antibacterial activity against methicillin-resistant Staphylococcus aureus clinical isolate 357/09 after 18 hrs by twofold serial agar dilution technique; assay type: functional; conditions: clinical isolate 357/09, 18 h; procedure, shortened: as §1

Row | Compound | MIC [µg/mL]
16 | Fc1cccc(NC(=S)Nc2nc[nH]n2)c1 | 25 (≈ 105 µM)
17 | S=C(Nc1nc[nH]n1)Nc1ccccc1Br | 50 (≈ 168 µM)

test system: Staphylococcus aureus; assay: Antibacterial activity against methicillin-susceptible Staphylococcus aureus clinical isolate 268/08 after 18 hrs by twofold serial agar dilution technique; assay type: functional; conditions: clinical isolate 268/08, 18 h; procedure, shortened: as §1

Row | Compound | MIC [µg/mL]
18 | Fc1cccc(NC(=S)Nc2nc[nH]n2)c1 | 25 (≈ 105 µM)
19 | S=C(Nc1nc[nH]n1)Nc1ccccc1Br | 50 (≈ 168 µM)

test system: Micrococcus luteus; assay: Antibacterial activity against Micrococcus luteus ATCC 9341 at 400 ug/disc after 18 hrs by disc diffusion method; assay type: functional; conditions: ATCC 9341, 18 h, read-out: DIZ; procedure, shortened: as §3

Row | Compound | zone of inhibition at 400 µg/disc [mm]
20 | Fc1cccc(NC(=S)Nc2nc[nH]n2)c1 | 36
21 | S=C(Nc1nc[nH]n1)Nc1ccccc1Br | 16

test system: Staphylococcus aureus; assay: Antibacterial activity against Staphylococcus aureus ATCC 6538 after 18 hrs by twofold serial agar dilution technique; assay type: functional; conditions: ATCC 6538, 18 h; procedure, shortened: as §2

Row | Compound | MIC [µg/mL]
22 | Fc1cccc(NC(=S)Nc2nc[nH]n2)c1 | 100 (≈ 421 µM)
23 | S=C(Nc1nc[nH]n1)Nc1ccccc1Br | 50 (≈ 168 µM)

test system: Candida albicans; assay: Antifungal activity against Candida albicans ATCC 10231 at 400 ug/disc after 18 hrs by disc diffusion method; assay type: functional, organism-based; conditions: not given
Procedure, shortened: (§4)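 Yeasts tested by disc diffusion (CLSI) on RPMI agar with 2% glucose; 9 mm paper discs bearing 400 µg compound from methanol or DMSO solution; inhibition zone diameter read after 18 h at 35 °C.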

Row | Compound | diameter of the inhibition zone (DIZ)
24 | Fc1cccc(NC(=S)Nc2nc[nH]n2)c1 | inactive
25 | S=C(Nc1nc[nH]n1)Nc1ccccc1Br | inactive

test system: Bacillus subtilis; assay: Antibacterial activity against Bacillus subtilis ATCC 6633 after 18 hrs by twofold serial agar dilution technique; assay type: functional; conditions: ATCC 6633, 18 h

Row | Compound | MIC [µg/mL]
26 | Fc1cccc(NC(=S)Nc2nc[nH]n2)c1 | 50 (≈ 211 µM)
27 | S=C(Nc1nc[nH]n1)Nc1ccccc1Br | 12.5 (≈ 41.9 µM)

test system: Pseudomonas aeruginosa; assay: Antibacterial activity against Pseudomonas aeruginosa ATCC 27853 at 400 ug/disc after 18 hrs by disc diffusion method; assay type: functional, organism-based; conditions: not given; procedure, shortened: as §3

Row | Compound | diameter of the inhibition zone (DIZ)
28 | Fc1cccc(NC(=S)Nc2nc[nH]n2)c1 | inactive
29 | S=C(Nc1nc[nH]n1)Nc1ccccc1Br | inactive

test system: Staphylococcus epidermidis; assay: Antibacterial activity against methicillin-resistant Staphylococcus epidermidis clinical isolate 340/09 after 18 hrs by twofold serial agar dilution technique; assay type: functional; conditions: clinical isolate 340/09, 18 h; procedure, shortened: as §1

Row | Compound | MIC [µg/mL]
30 | S=C(Nc1nc[nH]n1)Nc1ccccc1Br | 50 (≈ 168 µM)

test system: Staphylococcus aureus; assay: Antibacterial activity against Staphylococcus aureus ATCC 25923 after 18 hrs by twofold serial agar dilution technique; assay type: functional; conditions: ATCC 25923, 18 h; procedure, shortened: as §2

Row | Compound | MIC [µg/mL]
31 | Fc1cccc(NC(=S)Nc2nc[nH]n2)c1 | 50 (≈ 211 µM)
32 | S=C(Nc1nc[nH]n1)Nc1ccccc1Br | 50 (≈ 168 µM)

test system: Staphylococcus aureus; assay: Antibacterial activity against methicillin-susceptible Staphylococcus aureus clinical isolate 269/08 after 18 hrs by twofold serial agar dilution technique; assay type: functional; conditions: clinical isolate 269/08, 18 h; procedure, shortened: as §1

Row | Compound | MIC [µg/mL]
33 | Fc1cccc(NC(=S)Nc2nc[nH]n2)c1 | 12.5 (≈ 52.7 µM)
34 | S=C(Nc1nc[nH]n1)Nc1ccccc1Br | 50 (≈ 168 µM)

test system: Staphylococcus aureus; assay: Antibacterial activity against methicillin-susceptible Staphylococcus aureus clinical isolate 256/08 after 18 hrs by twofold serial agar dilution technique; assay type: functional; conditions: clinical isolate 256/08, 18 h; procedure, shortened: as §1

Row | Compound | MIC [µg/mL]
35 | Fc1cccc(NC(=S)Nc2nc[nH]n2)c1 | 25 (≈ 105 µM)
36 | S=C(Nc1nc[nH]n1)Nc1ccccc1Br | 50 (≈ 168 µM)

test system: Staphylococcus epidermidis; assay: Antibacterial activity against Staphylococcus epidermidis ATCC 12228 at 400 ug/disc after 18 hrs by disc diffusion method; assay type: functional; conditions: ATCC 12228, 18 h, read-out: DIZ; procedure, shortened: as §3

Row | Compound | zone of inhibition at 400 µg/disc [mm]
37 | Fc1cccc(NC(=S)Nc2nc[nH]n2)c1 | 22
38 | S=C(Nc1nc[nH]n1)Nc1ccccc1Br | 12

test system: Escherichia coli; assay: Antibacterial activity against Escherichia coli NCTC 8196 at 400 ug/disc after 18 hrs by disc diffusion method; assay type: functional, organism-based; conditions: not given; procedure, shortened: as §3

Row | Compound | diameter of the inhibition zone (DIZ)
39 | Fc1cccc(NC(=S)Nc2nc[nH]n2)c1 | inactive
40 | S=C(Nc1nc[nH]n1)Nc1ccccc1Br | inactive

test system: Micrococcus luteus; assay: Antibacterial activity against Micrococcus luteus ATCC 10240 after 18 hrs by twofold serial agar dilution technique; assay type: functional; conditions: ATCC 10240, 18 h

Row | Compound | MIC [µg/mL]
41 | Fc1cccc(NC(=S)Nc2nc[nH]n2)c1 | 50 (≈ 211 µM)
42 | S=C(Nc1nc[nH]n1)Nc1ccccc1Br | 6.25 (≈ 21 µM)

test system: Staphylococcus epidermidis; assay: Antibacterial activity against methicillin-resistant Staphylococcus epidermidis clinical isolate 317/08 after 18 hrs by twofold serial agar dilution technique; assay type: functional; conditions: clinical isolate 317/08, 18 h; procedure, shortened: as §1

Row | Compound | MIC [µg/mL]
43 | S=C(Nc1nc[nH]n1)Nc1ccccc1Br | 100 (≈ 335 µM)

test system: Candida albicans; assay: Antifungal activity against Candida albicans ATCC 90028 at 400 ug/disc after 18 hrs by disc diffusion method; assay type: functional, organism-based; conditions: not given; procedure, shortened: as §4

Row | Compound | diameter of the inhibition zone (DIZ)
44 | Fc1cccc(NC(=S)Nc2nc[nH]n2)c1 | inactive
45 | S=C(Nc1nc[nH]n1)Nc1ccccc1Br | inactive

test system: Staphylococcus epidermidis; assay: Antibacterial activity against methicillin-resistant Staphylococcus epidermidis clinical isolate 343/09 after 18 hrs by twofold serial agar dilution technique; assay type: functional; conditions: clinical isolate 343/09, 18 h; procedure, shortened: as §1

Row | Compound | MIC [µg/mL]
46 | S=C(Nc1nc[nH]n1)Nc1ccccc1Br | 50 (≈ 168 µM)

test system: Pseudomonas aeruginosa; assay: Antibacterial activity against Pseudomonas aeruginosa ATCC 15442 at 400 ug/disc after 18 hrs by disc diffusion method; assay type: functional, organism-based; conditions: not given; procedure, shortened: as §3

Row | Compound | diameter of the inhibition zone (DIZ)
47 | Fc1cccc(NC(=S)Nc2nc[nH]n2)c1 | inactive
48 | S=C(Nc1nc[nH]n1)Nc1ccccc1Br | inactive
